Assay results as given in ChEMBL document CHEMBL1125357, “Gonadotropin-releasing hormone antagonists with N omega-triazolylornithine, -lysine, or -p-aminophenylalanine residues at positions 5 and 6” (J Med Chem, 1992).
pKd: −log10 of the molar value. Non-standard residues stand in square brackets, D forms with d. Residues, ends and D or L forms follow the SMILES beside them. *: point of attachment. dNva(5-oxo-5-(4-MeOPh)) = COc1ccc(C(=O)CC[C@@H](N)C(=O)O)cc1; Triazol3yl(1,2,4-5-NH2) = Nc1nc(*)n[nH]1; dPhe(4-Cl) = N[C@H](Cc1ccc(Cl)cc1)C(=O)O; d2Nal = N[C@H](Cc1ccc2ccccc2c1)C(=O)O; Lys(iPr) = CC(C)NCCCC[C@H](N)C(=O)O; d3Pal = N[C@H](Cc1cccnc1)C(=O)O; Nicotinoyl = O=C(c1cccnc1)*; dOrn = NCCC[C@@H](N)C(=O)O; Orn = NCCC[C@H](N)C(=O)O

Assays:
[1] = Retention time of the compound; type: ADME
Method in brief: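 Peptide (0.5 mg/mL, 10 μL) was loaded in TEAP pH 7.0/CH3CN (76/24), acidified with H3PO4 where insoluble. Elution used a 30-48% CH3CN gradient over 30 min at 1.5 mL/min. Retention time is reported in minutes.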

[2] = molecular target: T1, Gonadotropin-releasing hormone receptor (Homo sapiens, UniProt P30968); test: The binding affinity towards Gonadotropin-releasing hormone receptor
T1 sequence (P30968 whole entry): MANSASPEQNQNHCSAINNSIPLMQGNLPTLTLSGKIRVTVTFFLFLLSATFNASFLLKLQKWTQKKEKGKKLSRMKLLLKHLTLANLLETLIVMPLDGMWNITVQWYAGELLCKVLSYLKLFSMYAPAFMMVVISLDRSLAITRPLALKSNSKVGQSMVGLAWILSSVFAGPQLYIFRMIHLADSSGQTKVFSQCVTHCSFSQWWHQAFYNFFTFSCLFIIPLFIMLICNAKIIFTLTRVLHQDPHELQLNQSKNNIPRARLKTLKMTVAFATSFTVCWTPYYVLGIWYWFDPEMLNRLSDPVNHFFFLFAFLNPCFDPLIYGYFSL

| Compound | RT [1] [min] | pKd [2] |
| --- | --- | --- |
| CC(=O)N[C@H](Cc1ccc2ccccc2c1)C(=O)N[C@H](Cc1ccc(Cl)cc1)C(=O)N[C@H](Cc1cccnc1)C(=O)N[C@@H](CO)C(=O)N[C@@H](CCCCNc1n[nH]c(N)n1)C(=O)N[C@H](CCCCNc1n[nH]c(N)n1)C(=O)N[C@@H](CC(C)C)C(=O)N[C@@H](CCCCNC(C)C)C(=O)N1CCC[C@H]1C(=O)NCC(N)=O | 5.53 | 9.07 |
| CC(=O)N[C@H](Cc1ccc2ccccc2c1)C(=O)N[C@H](Cc1ccc(Cl)cc1)C(=O)N[C@H](Cc1cccnc1)C(=O)N[C@@H](CO)C(=O)N[C@@H](CCCNC(=N)N)C(=O)N[C@H](Cc1cccnc1)C(=O)N[C@@H](CC(C)C)C(=O)N[C@@H](CCCNC(=N)N)C(=O)N1CCC[C@H]1C(=O)N[C@H](C)C(N)=O | 14.1 | 9.62 |
| CC(=O)N[C@H](Cc1ccc2ccccc2c1)C(=O)N[C@H](Cc1ccc(Cl)cc1)C(=O)N[C@H](Cc1cccnc1)C(=O)N[C@@H](CO)C(=O)N[C@@H](CCCCNC(=O)c1cccnc1)C(=O)N[C@H](CCCCNC(=O)c1cccnc1)C(=O)N[C@@H](CC(C)C)C(=O)N[C@@H](CCCCNC(C)C)C(=O)N1CCC[C@H]1C(=O)N[C@H](C)C(N)=O (Ac-[d2Nal][dPhe(4-Cl)][d3Pal]SK(Nicotinoyl)[dK](Nicotinoyl)L[Lys(iPr)]P[dA]-NH2) | 13.6 | 9.46 |
| CC(=O)N[C@H](Cc1ccc2ccccc2c1)C(=O)N[C@H](Cc1ccc(Cl)cc1)C(=O)N[C@H](Cc1cccnc1)C(=O)N[C@@H](CO)C(=O)N[C@@H](CCCCNc1n[nH]c(N)n1)C(=O)N[C@H](CCCCNc1n[nH]c(N)n1)C(=O)N[C@@H](CC(C)C)C(=O)N[C@@H](CCCCNC(C)C)C(=O)N1CCC[C@H]1C(=O)N[C@H](C)C(N)=O (Ac-[d2Nal][dPhe(4-Cl)][d3Pal]SK(Triazol3yl(1,2,4-5-NH2))[dK](Triazol3yl(1,2,4-5-NH2))L[Lys(iPr)]P[dA]-NH2) | 7.08 | 9.32 |
| COc1ccc(C(=O)CC[C@@H](NC(=O)[C@H](CCCN=C(N)N)NC(=O)[C@H](CO)NC(=O)[C@@H](Cc2cccnc2)NC(=O)[C@@H](Cc2ccc(Cl)cc2)NC(=O)[C@@H](Cc2ccc3ccccc3c2)NC(C)=O)C(=O)N[C@@H](CC(C)C)C(=O)N[C@@H](CCCN=C(N)N)C(=O)N2CCC[C@H]2C(=O)N[C@H](C)C(N)=O)cc1 (Ac-[d2Nal][dPhe(4-Cl)][d3Pal]SR[dNva(5-oxo-5-(4-MeOPh))]LRP[dA]-NH2) | 22.8 | 9.17 |
| CC(=O)N[C@H](Cc1ccc2ccccc2c1)C(=O)N[C@H](Cc1ccc(Cl)cc1)C(=O)N[C@H](Cc1cccnc1)C(=O)N[C@@H](CO)C(=O)N[C@@H](CCCNc1n[nH]c(N)n1)C(=O)N[C@H](CCCNc1n[nH]c(N)n1)C(=O)N[C@@H](CC(C)C)C(=O)N[C@@H](CCCCNC(C)C)C(=O)N1CCC[C@H]1C(=O)N[C@H](C)C(N)=O (Ac-[d2Nal][dPhe(4-Cl)][d3Pal]S[Orn](Triazol3yl(1,2,4-5-NH2))[dOrn](Triazol3yl(1,2,4-5-NH2))L[Lys(iPr)]P[dA]-NH2) | 6.2 | 9.68 |
